Test results as given in ChEMBL document CHEMBL1132480, “Synthesis, acid-base behavior, and binding properties of 6-modified myo-inositol 1,4,5-tris(phosphate)s” (J Med Chem, 1999).

What was measured:
[1] = Equilibrium constant (K2) of the compound.; assay type: ADME
In short: (§1)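 Stepwise macroscopic protonation constants measured over pH 2.5–10, where each phosphate has one titratable proton. Observed NMR chemical shifts were treated as weighted averages of the shifts of the protonated and deprotonated species.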

[2] = Equilibrium constant (K1) of the compound.; assay type: ADME; in short: as §1
[3] = Equilibrium constant (K3) of the compound.; assay type: ADME; in short: as §1
[4] = target: Inositol 1,4,5-trisphosphate-gated calcium channel ITPR3 (Bos taurus, UniProt Q8WN95); test: Binding affinity against Inositol 1,4,5-trisphosphate receptor on bovine adrenal cortex microsomes.
Sequence of Inositol 1,4,5-trisphosphate-gated calcium channel ITPR3 (Q8WN95 whole entry): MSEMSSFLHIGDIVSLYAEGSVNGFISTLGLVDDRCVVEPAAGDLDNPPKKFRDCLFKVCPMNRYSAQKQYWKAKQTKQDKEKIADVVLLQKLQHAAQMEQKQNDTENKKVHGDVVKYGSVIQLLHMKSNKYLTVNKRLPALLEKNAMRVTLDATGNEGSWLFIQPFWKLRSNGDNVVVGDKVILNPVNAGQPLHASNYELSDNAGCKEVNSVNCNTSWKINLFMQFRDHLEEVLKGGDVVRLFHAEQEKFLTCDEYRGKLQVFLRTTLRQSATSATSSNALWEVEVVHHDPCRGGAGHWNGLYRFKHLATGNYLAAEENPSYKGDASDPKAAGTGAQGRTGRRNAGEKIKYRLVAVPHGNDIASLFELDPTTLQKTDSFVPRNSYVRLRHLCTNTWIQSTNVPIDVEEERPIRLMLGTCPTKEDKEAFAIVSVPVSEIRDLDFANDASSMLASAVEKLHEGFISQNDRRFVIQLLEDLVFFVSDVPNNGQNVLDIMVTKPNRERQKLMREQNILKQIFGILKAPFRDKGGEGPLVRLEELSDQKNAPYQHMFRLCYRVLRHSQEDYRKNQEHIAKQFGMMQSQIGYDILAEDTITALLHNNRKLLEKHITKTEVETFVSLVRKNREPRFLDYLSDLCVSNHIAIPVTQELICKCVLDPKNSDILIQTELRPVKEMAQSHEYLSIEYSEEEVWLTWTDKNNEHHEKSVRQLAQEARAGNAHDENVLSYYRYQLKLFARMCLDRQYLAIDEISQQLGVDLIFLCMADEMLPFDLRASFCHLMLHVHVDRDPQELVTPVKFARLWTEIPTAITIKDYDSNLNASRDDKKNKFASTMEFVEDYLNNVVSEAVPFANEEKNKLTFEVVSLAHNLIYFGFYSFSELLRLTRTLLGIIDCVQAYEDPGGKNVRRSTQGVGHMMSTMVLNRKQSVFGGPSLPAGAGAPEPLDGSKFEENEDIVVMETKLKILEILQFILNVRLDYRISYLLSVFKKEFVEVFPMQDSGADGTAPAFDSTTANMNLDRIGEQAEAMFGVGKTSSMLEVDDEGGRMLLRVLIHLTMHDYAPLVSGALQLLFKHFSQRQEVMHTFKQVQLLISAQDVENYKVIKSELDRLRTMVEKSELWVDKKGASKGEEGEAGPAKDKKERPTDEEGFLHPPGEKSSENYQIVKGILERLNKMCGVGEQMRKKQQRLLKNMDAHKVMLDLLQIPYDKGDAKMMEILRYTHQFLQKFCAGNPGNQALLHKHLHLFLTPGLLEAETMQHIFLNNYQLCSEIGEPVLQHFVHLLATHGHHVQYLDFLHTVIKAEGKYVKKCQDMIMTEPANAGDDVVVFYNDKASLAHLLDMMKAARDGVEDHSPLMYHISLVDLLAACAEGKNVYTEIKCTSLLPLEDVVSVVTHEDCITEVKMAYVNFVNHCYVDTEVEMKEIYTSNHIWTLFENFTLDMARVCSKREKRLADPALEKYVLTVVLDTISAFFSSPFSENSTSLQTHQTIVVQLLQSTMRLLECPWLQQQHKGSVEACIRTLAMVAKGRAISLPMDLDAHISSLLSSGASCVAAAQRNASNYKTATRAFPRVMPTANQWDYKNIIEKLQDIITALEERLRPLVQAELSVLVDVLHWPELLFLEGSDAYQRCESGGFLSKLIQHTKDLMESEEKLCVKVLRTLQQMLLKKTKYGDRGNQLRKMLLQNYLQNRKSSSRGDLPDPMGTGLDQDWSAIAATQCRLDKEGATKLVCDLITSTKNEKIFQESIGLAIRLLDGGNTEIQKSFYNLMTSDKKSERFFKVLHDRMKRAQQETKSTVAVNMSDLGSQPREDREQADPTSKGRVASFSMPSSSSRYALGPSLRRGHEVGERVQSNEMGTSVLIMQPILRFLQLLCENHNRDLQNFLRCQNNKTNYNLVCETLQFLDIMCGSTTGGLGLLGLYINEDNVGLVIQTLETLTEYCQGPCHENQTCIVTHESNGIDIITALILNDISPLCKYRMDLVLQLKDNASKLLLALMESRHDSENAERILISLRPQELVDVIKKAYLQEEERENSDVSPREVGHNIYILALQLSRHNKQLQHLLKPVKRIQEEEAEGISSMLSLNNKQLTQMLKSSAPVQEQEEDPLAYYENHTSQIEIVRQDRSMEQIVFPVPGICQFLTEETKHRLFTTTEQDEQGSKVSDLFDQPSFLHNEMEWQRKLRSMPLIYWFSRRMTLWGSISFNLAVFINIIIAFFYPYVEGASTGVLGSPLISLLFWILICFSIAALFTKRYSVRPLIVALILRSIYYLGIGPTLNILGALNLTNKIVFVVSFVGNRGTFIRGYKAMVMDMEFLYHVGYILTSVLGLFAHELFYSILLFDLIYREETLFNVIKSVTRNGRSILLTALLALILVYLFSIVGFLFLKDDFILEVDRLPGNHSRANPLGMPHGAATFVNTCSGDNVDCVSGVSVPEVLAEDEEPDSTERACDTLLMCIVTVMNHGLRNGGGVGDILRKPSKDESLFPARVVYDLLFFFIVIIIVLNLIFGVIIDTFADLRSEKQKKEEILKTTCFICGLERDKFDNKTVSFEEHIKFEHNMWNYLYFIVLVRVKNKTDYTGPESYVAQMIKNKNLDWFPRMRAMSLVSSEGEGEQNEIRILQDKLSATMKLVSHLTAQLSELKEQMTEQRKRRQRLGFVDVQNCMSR

[5] = Equilibrium constant (K4) of the compound.; assay type: ADME; in short: as §1

SMILES | Log K2 [1] | Log K1 [2] | Log K3 [3] | IC50 [4] [nM] | Log K4 [5]
O=P(O)(O)O[C@@H]1[C@@H](O)[C@@H](O)[C@@H](OP(=O)(O)O)C[C@H]1OP(=O)(O)O | 6.65 | 8.3 | 5.53 | 1000 | 
N[C@@H]1[C@@H](OP(=O)(O)O)[C@H](OP(=O)(O)O)[C@@H](O)[C@@H](O)[C@H]1OP(=O)(O)O | 7.35 | 10.69 | 5.58 | 5000 | 4.62
O=P(O)(O)O[C@@H]1CC[C@@H](OP(=O)(O)O)[C@H](OP(=O)(O)O)C1 |  |  |  | 3900 | 

Continued, values first:

Log K2 [1] | Log K1 [2] | Log K3 [3] | IC50 [4] [nM] | Log K4 [5] | SMILES
6.64 | 8.76 | 5.56 | 2000 |  | O=P(O)(O)O[C@@H]1[C@H](O)[C@H](O)[C@@H](OP(=O)(O)O)[C@H](OP(=O)(O)O)[C@H]1F
6.39 | 8.01 | 5.4 |  |  | O=P(O)(O)O[C@@H]1[C@H](O)[C@H](O)[C@@H](OP(=O)(O)O)[C@H](OP(=O)(O)O)[C@@H]1O
6.4 | 7.85 | 5.31 |  |  | O=P(O)(O)O[C@@H]1[C@H](O)[C@H](O)[C@@H](OP(=O)(O)O)[C@H](OP(=O)(O)O)[C@H]1O [INS(1,4,5)P3]
